The results in this text go back to ChEMBL document CHEMBL1212889, “Novel antifungal agents: triazolopyridines as inhibitors of beta-1,6-glucan synthesis” (Bioorg Med Chem, 2010).

Series [1] can be described thus: Solubility of the compound at pH 6.8. The following applies: buffer. Format: physicochemical. The gist of the method:
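Water solubility measured at pH 6.8.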

The test system of series [2] is Liver microsomes. Briefly: Metabolic stability in human liver microsomes. Format: ADME, Microsome. The gist of the method: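 Compound at 1 µM final with human liver microsomes (0.5 mg/mL protein) in sodium phosphate buffer pH 7.4, preincubated 20 min at 37 °C. NADPH started the reaction, and MeOH stopped it after 30 min. Samples were centrifuged at 4 °C, and parent loss was measured by LC/MS/MS.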

Series [3] can be described thus: Octanol-phosphate buffered saline partition coefficient, log D of the compound at pH 6.8. Format: physicochemical. In a few lines:
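Shake partition between 1-octanol and phosphate-buffered saline at pH 6.8. Layers were separated by centrifugation at 3000 rpm for 10 min, and each layer was assayed by LC/MS on a C18 column with an ammonium acetate (pH 4.5)/acetic acid–acetonitrile gradient. Log D was computed from the partition coefficient.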

The subject of series [4] is Nakaseomyces glabratus. The series can be described thus: Antimicrobial activity against Candida glabrata ATCC 48435 using alamar blue stain by microdilution assay. It counts as functional. In a few lines: (§1)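 Modified CLSI microdilution in RPMI 1640 with 0.165 M MOPS, plus alamar blue redox indicator. Inoculum was 1 × 10³ to 1 × 10⁴ cells/mL and incubation ran 18–72 h, both set per strain by growth speed, at 30 °C. OD570 was read and MIC-2 taken as the lowest concentration giving 50% absorbance reduction versus the drug-free control.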

For series [5], the system named is Saccharomyces cerevisiae. Briefly: Antimicrobial activity against Saccharomyces cerevisiae AY14 using alamar blue stain by microdilution assay. It counts as functional. The gist of the method: as §1
Series [6] relates to Candida albicans. The series can be described thus: Antimicrobial activity against Candida albicans ATCC 24433 using alamar blue stain by microdilution assay. Format: functional. The gist of the method:
as §1

Series [7] has as its system Candida tropicalis. The series can be described thus: Antimicrobial activity against Candida tropicalis IAM 4965 using alamar blue stain by microdilution assay. It counts as functional. In a few lines: as §1
Series [8] relates to Pichia kudriavzevii. Briefly: Antimicrobial activity against Candida krusei ATCC 44507 using alamar blue stain by microdilution assay. It counts as functional. The gist of the method:
as §1
In general terms: Alamar Blue is a resazurin reagent that responds to reducing activity.

Series [9] deals with Saccharomyces cerevisiae. The series can be described thus: Antimicrobial activity against Saccharomyces cerevisiae AY14 by microdilution assay. Format: functional. In a few lines: (§2)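 CLSI broth microdilution, modified to incubate at 30 °C. MIC-0 is the lowest drug concentration giving an optically clear well. Table footnote: the endpoint was the lowest concentration producing a prominent reduction in turbidity. Drug range 0.004 to 128 µg/mL.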
Background: Dilution methods test growth across graded concentrations, often in twofold steps.

In series [10] the test system is Candida albicans. The series can be described thus: Antimicrobial activity against Candida albicans ATCC 24433 by microdilution assay. It counts as functional. The gist of the method: as §2
The test system of series [11] is Nakaseomyces glabratus. Briefly: Antimicrobial activity against Candida glabrata IFO 0622 by microdilution assay. Format: functional. The gist of the method:
as §2

Series [12] relates to Candida tropicalis. The series can be described thus: Antimicrobial activity against Candida tropicalis TIMM 0313 by microdilution assay. Format: functional. In a few lines: as §2
In series [13] the test system is Pichia kudriavzevii. Briefly: Antimicrobial activity against Candida krusei TIMM 0269 by microdilution assay. It counts as functional. The gist of the method: as §2

In brackets after ≈: the same amount, converted by molar mass.

The term solubility denotes the dissolved amount per volume that the medium holds. One may read the logD as the decadic logarithm of the distribution of all forms, ionised or not, between an organic phase and buffer at a given pH. The term MIC denotes the smallest concentration in the dilution series that meets the test's criterion for growth inhibition. A high value points to a need for much substance.

In turn, `CCc1nc2c(C#N)c(C)c(-c3ccccc3)c(N3CC[C@H](N(C)C)C3)n2n1` registered a solubility in series [1] of 228 µg/mL (≈ 609 µM). In [2], this compound had a Stability of 54%. Also, the logD in series [3] was 2.1. Moreover, the MIC in series [4] is 0.125 µg/mL (≈ 0.334 µM); in series [5], 0.063 µg/mL (≈ 0.168 µM); in series [6], over 4 µg/mL; in series [7], 1 µg/mL (≈ 2.67 µM); in series [8], over 4 µg/mL.
Compound `Cc1c(-c2ccccc2)c(N2CC[C@H](N(C)C)C2)n2nc(C(C)(C)CO)nc2c1C#N` showed a solubility in series [1] of 140 µg/mL (≈ 334 µM). The same compound gave a Stability in series [2] of 64%. The same compound gave a logD in series [3] of 1.8. Further, the minimal inhibitory concentration (MIC) in series [4] was 0.25 µg/mL (≈ 0.597 µM); in series [5] it was 0.125 µg/mL (≈ 0.299 µM); in series [6] it was over 4 µg/mL; in [7], 0.25 µg/mL (≈ 0.597 µM); in series [8], over 4 µg/mL.
In the case of `CCCCc1c(C)c(C#N)c2nc3ccccc3n2c1N1CC[C@H](N(C)C)C1`, the solubility in series [1] came out at 26 µg/mL (≈ 69.2 µM). This compound also showed a Stability in [2] of 57%. The compound also showed a log distribution coefficient (logD) in series [3] of 3.2. Besides, the MIC was 0.25 µg/mL (≈ 0.666 µM) in [9]; over 128 µg/mL in [10]; at most 0.125 µg/mL in series [11]; 0.5 µg/mL (≈ 1.33 µM) in [12]; 0.5 µg/mL (≈ 1.33 µM) in [13].
For the compound `CCN(CC)CCNc1c(-c2ccccc2)c(C)c(C#N)c2nc(C(C)(C)C)nn12`, the concentration in solution in series [1] (solubility) came to 2 µg/mL (≈ 4.94 µM). The Stability in series [2] was 10%. The compound further displayed a logD in [3] of 3.3. Further, the MIC was 0.5 µg/mL (≈ 1.24 µM) in series [9]; over 128 µg/mL in series [10]; 0.5 µg/mL (≈ 1.24 µM) in [11]; over 128 µg/mL in [12]; over 128 µg/mL in series [13].
Regarding `Cc1c(-c2ccccc2)c(N2CC[C@H](N(C)C)C2)n2nc(C(C)(C)COCc3ccccc3)nc2c1C#N`, in series [1], the solubility is under 3 µg/mL. The same compound had a Stability in series [2] of 9%. Further, in series [3], the log distribution coefficient (logD) was 3.8. Moreover, the MIC in [4] is 0.125 µg/mL (≈ 0.246 µM); in [5], 0.063 µg/mL (≈ 0.124 µM); in [6] it was over 4 µg/mL; in series [7] it was 0.125 µg/mL (≈ 0.246 µM); in series [8] it was over 4 µg/mL.
The compound `CCCCc1c(C)c(C#N)c2nc(C(C)(C)C)nn2c1N1CC[C@H](N(C)C)C1` gave a solubility in [1] of 146 µg/mL (≈ 382 µM). The compound also yielded a Stability in series [2] of 11%. This compound also gave a pH-dependent lipophilicity (logD) in series [3] of 3.2. The MIC in [9] is 64 µg/mL (≈ 167 µM); in series [10] it was over 128 µg/mL; in series [11], 32 µg/mL (≈ 83.6 µM); in [12], over 128 µg/mL; in series [13], over 128 µg/mL.
`Cc1c(-c2ccccc2)c(N2CC[C@H](N(C)C)C2)n2nc(C(C)(C)C)nc2c1C#N` came in with a solubility in series [1] of 16 µg/mL (≈ 39.7 µM). In addition, in series [2], the Stability is reported as 9%. The compound also yielded a logD in series [3] of 3.1. In addition, the minimal inhibitory concentration (MIC) in series [9] was at most 0.125 µg/mL; in series [10], over 128 µg/mL; in series [11], at most 0.125 µg/mL; in series [12] it was 2 µg/mL (≈ 4.97 µM); in [13] it was 16 µg/mL (≈ 39.7 µM); in series [4] it was 0.063 µg/mL (≈ 0.157 µM). The MIC is 0.063 µg/mL (≈ 0.157 µM) in series [5], over 4 µg/mL in series [6], 0.25 µg/mL (≈ 0.621 µM) in series [7] and over 4 µg/mL in series [8].
In the case of `Cc1c(-c2ccccc2)c(N2CC[C@H](N(C)C)C2)n2nc(-c3ccccc3)nc2c1C#N`, the MIC in series [9], in series [10], in series [11], in series [12] and in series [13] was over 128 µg/mL each time.
`Cc1cn2c(N3CC[C@H](N(C)C)C3)c(-c3ccccc3)c(C)c(C#N)c2n1`: the concentration in solution in series [1] (solubility) came to 356 µg/mL (≈ 990 µM). In [2], the Stability was found to be 71%. In addition, in [3], the pH-dependent lipophilicity (logD) was 1.9. For the same compound, the MIC in series [4] was 0.5 µg/mL (≈ 1.39 µM); in series [5] it was 1 µg/mL (≈ 2.78 µM); in series [6], over 4 µg/mL; in series [7], over 4 µg/mL; in [8], over 4 µg/mL.
`Cc1c(-c2ccccc2)c(N2CC[C@H](N(C)C)C2)n2cc(C(C)(C)C)nc2c1C#N` showed a solubility in series [1] of 27 µg/mL (≈ 67.2 µM). In [2], this compound registered a Stability of 16%. In addition, the logD in series [3] stood at 3. The MIC in series [4] turned out to be 0.25 µg/mL (≈ 0.623 µM); in series [5], 0.125 µg/mL (≈ 0.311 µM); in [6], 4 µg/mL (≈ 9.96 µM); in series [7], 4 µg/mL (≈ 9.96 µM); in [8], 4 µg/mL (≈ 9.96 µM).
In turn, `Cc1c(-c2ccccc2)c(N2CC[C@H](N(C)C)C2)n2nc(C3CC3)nc2c1C#N` gave a solubility in [1] of 57 µg/mL (≈ 147 µM). In [2], this compound showed a Stability of 48%. Also, the logD in [3] turned out to be 2.4. For the same compound, the MIC in [4] is 0.063 µg/mL (≈ 0.163 µM); in series [5], 0.032 µg/mL (≈ 0.0828 µM); in [6] it was over 4 µg/mL; in series [7], 1 µg/mL (≈ 2.59 µM); in series [8], over 4 µg/mL.
The compound `Cc1c(-c2ccccc2)c(N2CC[C@H](N(C)C)C2)n2c(nc3ccccc32)c1C#N` showed a solubility in series [1] of 5.3 µg/mL (≈ 13.4 µM). Also, the Stability in [2] stood at 29%. The same compound displayed a logD in [3] of 3.1. The MIC in [9] was at most 0.125 µg/mL; in [10], over 128 µg/mL; in [11] it was at most 0.125 µg/mL; in series [12] it was 0.5 µg/mL (≈ 1.26 µM); in series [13] it was at most 0.125 µg/mL.
Regarding `OC(Cn1cncn1)(Cn1cncn1)c1ccc(F)cc1F` [FLUCONAZOLE], the solubility in series [1] was over 2000 µg/mL. In series [2], the Stability was 96%. Besides, the minimal inhibitory concentration (MIC) in series [9] came to 4 µg/mL (≈ 13.1 µM); in [10], 0.25 µg/mL (≈ 0.816 µM); in series [11] it was 2 µg/mL (≈ 6.53 µM); in series [12] it was 0.25 µg/mL (≈ 0.816 µM); in [13], 16 µg/mL (≈ 52.2 µM).
In turn, `Cc1nc2c(C#N)c(C)c(-c3ccccc3)c(N3CC[C@H](N(C)C)C3)n2n1` displayed a solubility in [1] of 376 µg/mL (≈ 1040 µM). This compound displayed a Stability in series [2] of 84%. The compound also displayed a logD in series [3] of 1.7. Also, the MIC in [9] is 8 µg/mL (≈ 22.2 µM); in [10] it was over 128 µg/mL; in [11], 2 µg/mL (≈ 5.55 µM); in series [12] it was over 128 µg/mL; in [13], over 128 µg/mL.
In turn, `CCCCc1nc2c(C#N)c(C)c(-c3ccccc3)c(N3CC[C@H](N(C)C)C3)n2n1` gave a solubility in [1] of 33 µg/mL (≈ 82 µM). For the same compound, the Stability in [2] is recorded as 5%. This compound showed a logD in series [3] of 3.2. Besides, the MIC in [9] was 2 µg/mL (≈ 4.97 µM); in series [10], over 128 µg/mL; in [11], 1 µg/mL (≈ 2.48 µM); in [12], over 64 µg/mL; in series [13], over 64 µg/mL.
On to `Cc1c(-c2ccccc2)c(N2CC[C@H](N(C)C)C2)n2nc(C(C)(C)C)cc2c1C#N`, for which the solubility in [1] is under 2 µg/mL. Also, the Stability in [2] is 12%. In [3], this compound gave a logD of 4.8. Further, the MIC was determined as 1 µg/mL (≈ 2.49 µM) in series [4]; 1 µg/mL (≈ 2.49 µM) in series [5]; 4 µg/mL (≈ 9.96 µM) in series [6]; 1 µg/mL (≈ 2.49 µM) in series [7]; 4 µg/mL (≈ 9.96 µM) in series [8].
